Measurements published in ChEMBL document CHEMBL5120972, “Small-Molecule Inhibitors of the MLL1 CXXC Domain, an Epigenetic Reader of DNA Methylation” (ACS Med Chem Lett, 2022).

Columns and labels:
[1] = molecular target: T1, Lysine-specific demethylase 2A (Homo sapiens, UniProt Q9Y2K7); assay: Inhibition of GST-tagged human KDM2A (562 to 618 residues) expressed in Escherichia coli BL21 cells incubated for 30 mins by fluorescence polarization assay
T1 sequence (Q9Y2K7 whole entry): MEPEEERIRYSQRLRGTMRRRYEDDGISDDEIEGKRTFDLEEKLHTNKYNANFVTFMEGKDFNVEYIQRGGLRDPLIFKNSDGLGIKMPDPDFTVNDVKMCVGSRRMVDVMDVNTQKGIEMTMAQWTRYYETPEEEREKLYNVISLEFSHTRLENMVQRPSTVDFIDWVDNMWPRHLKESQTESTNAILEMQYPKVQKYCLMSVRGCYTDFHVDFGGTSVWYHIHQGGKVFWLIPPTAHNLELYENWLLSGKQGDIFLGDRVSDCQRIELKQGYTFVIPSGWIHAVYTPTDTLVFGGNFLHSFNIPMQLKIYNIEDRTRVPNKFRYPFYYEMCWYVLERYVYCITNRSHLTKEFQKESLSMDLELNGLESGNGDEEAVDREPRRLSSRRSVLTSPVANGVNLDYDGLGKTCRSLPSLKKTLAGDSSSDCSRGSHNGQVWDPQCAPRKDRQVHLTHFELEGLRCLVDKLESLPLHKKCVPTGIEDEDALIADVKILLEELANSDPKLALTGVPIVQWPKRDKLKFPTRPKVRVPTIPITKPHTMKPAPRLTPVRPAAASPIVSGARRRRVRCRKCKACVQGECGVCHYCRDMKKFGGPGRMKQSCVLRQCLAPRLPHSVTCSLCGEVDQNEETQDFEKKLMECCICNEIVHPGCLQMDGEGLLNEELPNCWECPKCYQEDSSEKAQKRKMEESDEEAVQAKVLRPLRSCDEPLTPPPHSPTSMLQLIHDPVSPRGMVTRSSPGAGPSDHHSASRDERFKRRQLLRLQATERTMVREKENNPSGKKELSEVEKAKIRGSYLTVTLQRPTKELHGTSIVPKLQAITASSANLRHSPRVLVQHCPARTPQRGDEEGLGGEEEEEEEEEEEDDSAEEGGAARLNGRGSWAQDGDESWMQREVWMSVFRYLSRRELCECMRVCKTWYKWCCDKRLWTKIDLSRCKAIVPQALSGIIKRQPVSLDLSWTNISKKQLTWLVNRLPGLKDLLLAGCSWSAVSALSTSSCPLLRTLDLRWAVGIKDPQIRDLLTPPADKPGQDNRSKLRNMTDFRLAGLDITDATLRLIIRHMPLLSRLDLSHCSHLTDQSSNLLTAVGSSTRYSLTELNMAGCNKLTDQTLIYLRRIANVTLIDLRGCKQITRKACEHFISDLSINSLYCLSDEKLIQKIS
Outline: (§1)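 Competition fluorescence polarization assay. CXXC domain protein is held at 2× its own KD. All domains are expressed and purified by the same method. Standard deviations come from three separate measurements.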

[2] = molecular target: T2, F-box/LRR-repeat protein 19 (Homo sapiens, UniProt Q6PCT2); assay: Inhibition of GST-tagged human FBXL19 (31 to 86 residues) expressed in Escherichia coli BL21 cells incubated for 30 mins by fluorescence polarization assay; outline: as §1
T2 sequence (Q6PCT2 whole entry): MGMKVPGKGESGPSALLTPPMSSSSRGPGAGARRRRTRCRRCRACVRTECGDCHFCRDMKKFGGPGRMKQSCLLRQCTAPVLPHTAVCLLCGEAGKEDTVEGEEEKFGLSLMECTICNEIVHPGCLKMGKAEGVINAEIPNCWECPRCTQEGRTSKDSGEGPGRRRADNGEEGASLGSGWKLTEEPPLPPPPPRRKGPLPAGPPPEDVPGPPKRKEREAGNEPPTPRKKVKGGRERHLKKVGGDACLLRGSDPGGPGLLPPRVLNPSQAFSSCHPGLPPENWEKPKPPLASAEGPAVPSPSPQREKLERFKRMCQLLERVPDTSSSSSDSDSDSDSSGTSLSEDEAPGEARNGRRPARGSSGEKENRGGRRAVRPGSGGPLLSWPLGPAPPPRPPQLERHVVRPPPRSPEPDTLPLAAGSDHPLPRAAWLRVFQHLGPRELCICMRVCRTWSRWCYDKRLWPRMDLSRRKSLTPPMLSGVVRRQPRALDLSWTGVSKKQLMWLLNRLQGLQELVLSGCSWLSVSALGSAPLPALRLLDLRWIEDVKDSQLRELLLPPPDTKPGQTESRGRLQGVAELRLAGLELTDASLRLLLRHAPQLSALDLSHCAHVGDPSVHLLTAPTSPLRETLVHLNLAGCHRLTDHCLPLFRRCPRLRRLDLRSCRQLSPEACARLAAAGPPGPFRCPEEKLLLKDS

[3] = Inhibition of GST-tagged human MLL1 Cys1188Ala mutant (1147 to 1203 residues) expressed in Escherichia coli BL21 cells incubated for 30 mins by fluorescence polarization assay
[4] = molecular target: Methylcytosine dioxygenase TET1 (Homo sapiens, UniProt Q8NFU7); assay: Inhibition of GST-tagged human TET1 (583 to 633 residues) expressed in Escherichia coli BL21 cells incubated for 30 mins by fluorescence polarization assay; outline: as §1
[5] = molecular target: Methylcytosine dioxygenase TET3 (Homo sapiens, UniProt O43151); assay: Inhibition of GST-tagged human TET3 ([…] residues) expressed in Escherichia coli BL21 cell incubated for 30 mins by fluorescence polarization assay; outline: as §1
Methylcytosine dioxygenase TET3, sequence (O43151 whole entry): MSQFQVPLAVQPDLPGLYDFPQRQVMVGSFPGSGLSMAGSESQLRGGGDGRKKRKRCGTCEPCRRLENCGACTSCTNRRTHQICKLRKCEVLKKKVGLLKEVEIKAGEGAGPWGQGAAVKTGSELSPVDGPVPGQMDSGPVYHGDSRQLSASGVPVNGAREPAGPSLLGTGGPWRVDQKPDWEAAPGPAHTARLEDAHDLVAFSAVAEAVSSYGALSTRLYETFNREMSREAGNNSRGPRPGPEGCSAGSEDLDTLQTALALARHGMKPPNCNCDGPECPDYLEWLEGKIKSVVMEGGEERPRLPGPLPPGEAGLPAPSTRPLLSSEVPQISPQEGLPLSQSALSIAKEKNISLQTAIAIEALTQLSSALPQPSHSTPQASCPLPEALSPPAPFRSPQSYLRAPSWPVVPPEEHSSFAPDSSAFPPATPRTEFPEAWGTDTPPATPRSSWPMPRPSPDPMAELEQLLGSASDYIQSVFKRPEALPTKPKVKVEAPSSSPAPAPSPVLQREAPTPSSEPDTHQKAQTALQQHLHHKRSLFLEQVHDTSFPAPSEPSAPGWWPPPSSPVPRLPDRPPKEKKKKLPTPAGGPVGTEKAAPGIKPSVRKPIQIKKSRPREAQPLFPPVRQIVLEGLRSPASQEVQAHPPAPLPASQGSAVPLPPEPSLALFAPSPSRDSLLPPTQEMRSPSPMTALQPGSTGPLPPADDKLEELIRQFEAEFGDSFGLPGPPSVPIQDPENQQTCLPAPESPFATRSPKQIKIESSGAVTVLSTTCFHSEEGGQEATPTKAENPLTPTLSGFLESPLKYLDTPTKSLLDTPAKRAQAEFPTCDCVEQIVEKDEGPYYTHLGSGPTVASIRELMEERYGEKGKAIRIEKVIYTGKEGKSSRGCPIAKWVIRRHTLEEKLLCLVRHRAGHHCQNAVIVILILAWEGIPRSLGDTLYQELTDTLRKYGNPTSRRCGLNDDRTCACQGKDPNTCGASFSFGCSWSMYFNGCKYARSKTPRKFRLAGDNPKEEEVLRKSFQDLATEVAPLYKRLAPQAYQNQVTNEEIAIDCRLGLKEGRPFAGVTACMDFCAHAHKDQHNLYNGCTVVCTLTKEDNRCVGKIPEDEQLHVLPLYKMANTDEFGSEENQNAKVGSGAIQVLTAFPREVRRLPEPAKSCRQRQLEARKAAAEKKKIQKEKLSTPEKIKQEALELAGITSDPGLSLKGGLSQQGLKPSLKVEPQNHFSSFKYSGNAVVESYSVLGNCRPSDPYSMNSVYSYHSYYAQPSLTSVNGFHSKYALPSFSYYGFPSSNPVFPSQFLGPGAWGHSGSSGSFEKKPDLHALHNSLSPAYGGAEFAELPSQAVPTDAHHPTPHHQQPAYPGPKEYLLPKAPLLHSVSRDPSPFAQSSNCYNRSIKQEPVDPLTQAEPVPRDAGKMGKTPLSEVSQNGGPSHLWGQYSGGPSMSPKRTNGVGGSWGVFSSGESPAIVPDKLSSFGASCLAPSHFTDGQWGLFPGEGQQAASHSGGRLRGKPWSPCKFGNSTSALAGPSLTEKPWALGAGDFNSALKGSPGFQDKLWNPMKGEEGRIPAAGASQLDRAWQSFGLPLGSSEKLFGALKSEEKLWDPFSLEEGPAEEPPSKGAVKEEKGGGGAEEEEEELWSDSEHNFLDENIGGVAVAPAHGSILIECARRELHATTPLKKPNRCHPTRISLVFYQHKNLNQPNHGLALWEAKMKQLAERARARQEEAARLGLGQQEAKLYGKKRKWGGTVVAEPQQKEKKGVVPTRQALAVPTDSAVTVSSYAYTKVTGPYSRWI

Methylcytosine dioxygenase TET1, sequence (Q8NFU7 whole entry, the tested form may be a part): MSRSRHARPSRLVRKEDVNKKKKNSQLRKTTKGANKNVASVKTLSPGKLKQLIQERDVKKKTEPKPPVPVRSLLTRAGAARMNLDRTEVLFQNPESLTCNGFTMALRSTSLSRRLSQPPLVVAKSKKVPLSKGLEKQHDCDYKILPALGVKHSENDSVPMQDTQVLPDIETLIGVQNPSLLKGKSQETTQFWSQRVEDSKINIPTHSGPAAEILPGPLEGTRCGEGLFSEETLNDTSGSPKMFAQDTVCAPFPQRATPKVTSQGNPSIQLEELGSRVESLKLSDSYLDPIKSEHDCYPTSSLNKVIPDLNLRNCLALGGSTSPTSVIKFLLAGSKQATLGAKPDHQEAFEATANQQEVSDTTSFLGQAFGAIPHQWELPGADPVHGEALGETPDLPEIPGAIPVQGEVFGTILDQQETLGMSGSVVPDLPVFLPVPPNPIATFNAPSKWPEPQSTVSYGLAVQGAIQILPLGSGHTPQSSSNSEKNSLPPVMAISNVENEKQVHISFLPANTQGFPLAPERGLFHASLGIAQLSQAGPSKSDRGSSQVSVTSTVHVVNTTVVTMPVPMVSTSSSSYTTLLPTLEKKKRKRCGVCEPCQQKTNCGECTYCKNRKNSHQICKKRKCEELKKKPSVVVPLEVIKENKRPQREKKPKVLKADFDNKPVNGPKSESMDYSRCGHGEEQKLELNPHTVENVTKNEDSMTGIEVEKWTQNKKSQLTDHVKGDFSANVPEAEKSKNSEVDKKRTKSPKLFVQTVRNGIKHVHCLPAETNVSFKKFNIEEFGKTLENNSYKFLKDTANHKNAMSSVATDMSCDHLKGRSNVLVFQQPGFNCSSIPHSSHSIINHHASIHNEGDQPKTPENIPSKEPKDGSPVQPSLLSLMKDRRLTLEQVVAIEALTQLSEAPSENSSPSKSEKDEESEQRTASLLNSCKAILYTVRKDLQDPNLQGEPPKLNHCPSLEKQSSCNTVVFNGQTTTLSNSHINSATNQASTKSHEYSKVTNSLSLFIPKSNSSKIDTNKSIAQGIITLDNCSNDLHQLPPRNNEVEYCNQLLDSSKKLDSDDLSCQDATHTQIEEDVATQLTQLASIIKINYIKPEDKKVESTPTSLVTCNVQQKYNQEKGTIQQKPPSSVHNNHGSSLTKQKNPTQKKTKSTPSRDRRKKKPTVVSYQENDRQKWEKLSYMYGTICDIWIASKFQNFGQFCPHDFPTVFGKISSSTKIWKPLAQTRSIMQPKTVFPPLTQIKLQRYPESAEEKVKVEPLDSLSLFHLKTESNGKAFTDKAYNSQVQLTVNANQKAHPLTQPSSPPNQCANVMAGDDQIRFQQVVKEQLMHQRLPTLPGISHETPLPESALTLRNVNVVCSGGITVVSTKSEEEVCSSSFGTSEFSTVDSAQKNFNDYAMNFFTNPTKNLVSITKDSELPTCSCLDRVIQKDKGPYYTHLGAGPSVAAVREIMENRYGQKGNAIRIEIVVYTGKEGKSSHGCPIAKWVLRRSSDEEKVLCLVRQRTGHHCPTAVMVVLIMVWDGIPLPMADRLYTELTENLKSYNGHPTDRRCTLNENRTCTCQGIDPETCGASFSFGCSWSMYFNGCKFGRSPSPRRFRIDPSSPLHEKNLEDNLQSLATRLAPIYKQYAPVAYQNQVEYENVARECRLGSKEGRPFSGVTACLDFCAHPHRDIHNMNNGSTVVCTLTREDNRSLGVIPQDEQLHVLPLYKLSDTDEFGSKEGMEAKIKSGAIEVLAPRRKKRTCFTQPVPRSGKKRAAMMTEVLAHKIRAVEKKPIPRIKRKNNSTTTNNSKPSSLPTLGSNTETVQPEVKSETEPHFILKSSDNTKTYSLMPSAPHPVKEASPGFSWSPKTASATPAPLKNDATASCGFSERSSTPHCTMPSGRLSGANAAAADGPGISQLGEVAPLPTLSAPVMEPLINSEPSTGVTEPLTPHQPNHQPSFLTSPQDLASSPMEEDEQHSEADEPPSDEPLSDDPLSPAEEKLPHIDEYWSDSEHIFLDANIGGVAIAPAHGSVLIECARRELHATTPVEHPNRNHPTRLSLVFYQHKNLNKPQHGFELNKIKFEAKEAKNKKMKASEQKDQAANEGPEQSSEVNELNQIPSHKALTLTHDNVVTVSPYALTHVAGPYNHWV

Row | SMILES | IC50 [1] [µM] | IC50 [2] [µM] | IC50 [3] [µM] | IC50 [4] [µM] | IC50 [5] [µM]
1 | C=CC(=O)N1CCC(C(=O)O)(c2ccc(Cl)cc2)CC1 | 33 | 31 | 108 | 166 | 48
2 | C=CC(=O)N1CCC(c2ccccc2)(c2nnn[nH]2)CC1 | 4.4 | 3.1 | 20 | 11 | 5.5
3 | C=CC(=O)N1CCC(C(=O)O)(c2ccc(OCC)cc2)CC1 | 4.2 | 2.4 | 15.4 | 6.3 | 5.8
4 | C=CC(=O)N1CCC(c2ccc(OCC)cc2)(c2nnn[nH]2)CC1 | 36 | 10.9 | 104 | 24 | 21
5 | C=CC(=O)N1CCC(c2ccc(OC)cc2)(c2nnn[nH]2)CC1 | 16.4 | 8.9 | 59 | 31 | 15.5
6 | C=CC(=O)N1CCC(C(=O)NS(=O)(=O)c2ccccc2)(c2ccccc2)CC1 | 30 | 21.7 | 52 | 107 | 33
7 | C=CC(=O)N1CCC(c2cccc(OCC)c2)(c2nnn[nH]2)CC1 | 7.4 | 2.6 | 43 | 10.7 | 7
8 | C=CC(=O)N1CCC(C(=O)O)(c2ccc(OC)cc2)CC1 | 30 | 17 | 51 | 81 | 30
9 | C=CC(=O)N1CCC(C(=O)O)(c2ccccc2)CC1 | 3.9 | 1.8 | 3.6 | 11.3 | 5.1
